Values joined by “and” are separate entries in the source; they are usually repeats but may differ in a detail not shown here. Equal entries are not always repeated.
Assays:
[1] = test system: Rattus norvegicus; assay: Compound was tested for the induction of lower lip retraction in rats at a dose of 1.25 mg/kg; format: functional
Procedure, shortened: (§1)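 Male Wistar rats (220-260 g), compound ip as fresh aqueous solution, 6-8 animals/dose, each used once. Rats caged individually; lower lip retraction scored at 15, 30 and 45 min post-injection: 0 incisors not visible, 0.5 partly, 1 completely visible. Mean ± SEM score; Dunnett's test vs vehicle.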

[2] = test system: Rattus norvegicus; assay: Compound was tested for the induction of lower lip retraction in rats at a dose of 2.5 mg/kg; format: functional; procedure, shortened: as §1
[3] = test system: Rattus norvegicus; assay: Compound was tested for the induction of lower lip retraction in rats at a dose of 5 mg/kg; format: functional; procedure, shortened: as §1
[4] = test system: Rattus norvegicus; assay: Compound was tested for the induction of behavioral syndrome(flat body posture) in rats at a dose of 10 mg/kg; format: functional
Procedure, shortened: (§2)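 Male Wistar rats (220-260 g), reserpine 1 mg/kg sc 18 h before test; compound as fresh aqueous solution ip, rats placed in cages 5 min beforehand. 45-s observation sessions began 3 min after injection, repeated every 3 min over five periods; forepaw treading and flat body posture scored 0 (absent) to 3 (intense). 6-8 rats/dose; mean ± SEM, Dunnett's test.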

[5] = test system: Rattus norvegicus; assay: Compound was tested for the induction of behavioral syndrome(flat body posture) in rats at a dose of 5 mg/kg; format: functional; procedure, shortened: as §2
[6] = test system: Rattus norvegicus; assay: Compound was tested for the induction of behavioral syndrome (forepaw treading) in rats at a dose of 10 mg/kg; format: functional; procedure, shortened: as §2
[7] = test system: Rattus norvegicus; assay: Compound was tested for the induction of behavioral syndrome (forepaw treading) in rats at a dose of 5 mg/kg; format: functional; procedure, shortened: as §2
[8] = test system: Rattus norvegicus; assay: Effect on the 8-OH-DPAT-Induced Behavior(flat body posture) in Reserpine Pretreated Rats at a dose of 10 mg/kg; format: functional
Procedure, shortened: (§3)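 Reserpinized male Wistar rats (reserpine 1 mg/kg sc, 18 h prior); compound ip 15 min before 8-OH-DPAT 5 mg/kg ip, fresh aqueous solutions. Observations began 3 min after 8-OH-DPAT, repeated every 3 min for 15 min; flat body posture ranked 0-3. 6-8 rats/dose; mean ± SEM, Dunnett's test vs vehicle + 8-OH-DPAT.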

[9] = test system: Rattus norvegicus; assay: Effect on the 8-OH-DPAT-Induced Behavior(flat body posture) in Reserpine Pretreated Rats at a dose of 5 mg/kg; format: functional; procedure, shortened: as §3
[10] = biological target: T1, 5-hydroxytryptamine receptor 1A (Rattus norvegicus, UniProt P19327); assay: Binding affinity towards 5-hydroxytryptamine 1A receptor in the rat brain (hippocampus) using [3H]8-OH-DPAT; format: tissue-based
T1 sequence (P19327 whole entry): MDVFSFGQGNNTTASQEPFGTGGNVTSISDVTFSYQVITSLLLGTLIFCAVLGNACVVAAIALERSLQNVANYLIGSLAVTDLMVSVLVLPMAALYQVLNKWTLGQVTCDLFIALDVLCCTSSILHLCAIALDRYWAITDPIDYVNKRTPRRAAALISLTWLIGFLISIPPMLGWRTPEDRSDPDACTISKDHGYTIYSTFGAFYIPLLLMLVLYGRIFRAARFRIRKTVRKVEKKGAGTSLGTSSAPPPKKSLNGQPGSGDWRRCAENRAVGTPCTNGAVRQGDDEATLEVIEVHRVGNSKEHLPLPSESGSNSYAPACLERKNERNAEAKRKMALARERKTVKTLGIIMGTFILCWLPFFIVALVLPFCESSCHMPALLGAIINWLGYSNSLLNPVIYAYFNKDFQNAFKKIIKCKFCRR
Procedure, shortened: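 Rat hippocampal membranes; competition binding against [3H]-8-OH-DPAT (190 Ci/mmol) using 10-14 drug concentrations, each run in triplicate. Ki derived from at least three independent competition experiments. Remaining conditions follow a previously published procedure.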

SMILES: O=C1CC2(CCCC2)CC(=O)N1CCCCN1CCN(c2ncccn2)CC1 [BUSPIRONE]
- LLR score [1]: 1.6
- LLR score [2]: 2.3
- LLR score [3]: 2.4
- Behavioral score [4]: 6.4
- Behavioral score [5]: 6.8
- Behavioral score [6]: 0.6
- Behavioral score [7]: 0.2
- Behavioral score [8]: 9.5 and 3.7
- Behavioral score [9]: 14.3 and 5

SMILES: O=C1c2ccccc2C(=O)N1CCN1CCc2ccccc2C1
- Ki [10]: 41.3 µM

SMILES: O=C1CC2(CCCC2)CC(=O)N1CCCCN1CCc2ccccc2C1
- Ki [10]: 0.005 µM
- LLR score [1]: 1.2
- LLR score [2]: 1.9
- LLR score [3]: 2.5
- Behavioral score [4]: 11
- Behavioral score [5]: 7.8
- Behavioral score [6]: 2.7
- Behavioral score [7]: 2
- Behavioral score [8]: 13.7 and 7.8
- Behavioral score [9]: 14.5 and 8.9

SMILES: c1ccc2c(c1)CCNC2 [1,2,3,4-TETRAHYDROISOQUINOLINE]
- Ki [10]: > 50 µM

SMILES: O=C1CC2(CCCC2)CC(=O)N1CCN1CCc2ccccc2C1
- Ki [10]: 1.33 µM

SMILES: O=C1c2ccccc2C(=O)N1CCCCN1CCc2ccccc2C1
- Ki [10]: 0.14 µM

— ChEMBL document CHEMBL1129514 (J Med Chem, 1996)
